Measurements from different studies.
RPS6KA5: Ribosomal protein S6 kinase alpha-5 (RPS6KA5, Homo sapiens, UniProt O75582)
RPS6KA5 N-terminal kinase domain: Ribosomal protein S6 kinase alpha-5, N-terminal kinase domain (RPS6KA5, Homo sapiens, UniProt O75582)
RPS6KA5 C-terminal kinase domain: Ribosomal protein S6 kinase alpha-5, C-terminal kinase domain (RPS6KA5, Homo sapiens, UniProt O75582)

| SMILES | target | test | conditions | measurement | value |
| --- | --- | --- | --- | --- | --- |
| Cn1cc(-c2cc(F)cc(N3CCn4c(cc5c4CCCC5)C3=O)c2CO)cc(Nc2ccc(N3CCN(C4COC4)CC3)cn2)c1=O | RPS6KA5 | enzyme activity, inhibitor | 0.1 µM | inhibition | 13% |
| Cn1cncc1[C@@](O)(COc1ccc(C#N)cc1-c1ccc(OC(F)(F)F)cc1)c1ccc(C#N)cc1 | RPS6KA5 N-terminal kinase domain | cell-free assay, competition with immobilised ligand | 1 µM | remaining binding | 88% |
| Cn1cc(-c2cccc(N3CCc4c(sc5c4CC(C)(C)C5)C3=O)c2CO)cc(Nc2ccncn2)c1=O | RPS6KA5 | enzyme activity, inhibitor | 1 µM | inhibition | 2% |
| Nc1ncc(-c2nc(N3CCOCC3)nc(N3CCOCC3)n2)c(C(F)F)n1 | RPS6KA5 N-terminal kinase domain | binding, competition with immobilised ligand | 10 µM | remaining binding | 88% |
| C#Cc1n[nH]c2c(-c3cn([C@@H](C)c4ccccn4)c(=O)[nH]c3=O)cc(F)cc12 | RPS6KA5 | enzyme activity, inhibitor | 0.1 µM | inhibition | 2% |
| N#CC1(c2ccccn2)CCN(Cc2cc(C(=O)O)c(=O)n3ccccc23)CC1 | RPS6KA5 C-terminal kinase domain | cell-free assay, competition with immobilised ligand | 1 µM | remaining binding | 83% |
| CC(C)(C)c1cc(C=C(C#N)C#N)cc(Br)c1O | RPS6KA5 | enzyme activity, inhibitor | 0.5 µM | remaining activity | 108% |
| Cc1nn(C)cc1-c1nc2c(N3CCN(Cc4ccc(Cl)cc4)CC3)c(Cl)cnc2[nH]1 | RPS6KA5 C-terminal kinase domain | binding, competition with immobilised ligand | 1 µM | remaining binding | 100% |
| C#Cc1n[nH]c2c(-c3cn([C@@H](C)c4ccccc4)c(=O)[nH]c3=O)cc(F)cc12 | RPS6KA5 | enzyme activity, inhibitor | 0.1 µM | inhibition | -1.9% |
| O=c1[nH]c2ccccc2n1C1CCN(Cc2ccc(-c3[nH]c4cc5ncnc5cc4nc3-c3ccccc3)cc2)CC1 | RPS6KA5 | cell-free assay | 0.5 µM | remaining signal | 103% |
